GASC1 inh: inhibitors of GASC-1 (KDM4C) histone demethylase, primary screen, biochemical, single concentration HTS; Lysine-specific demethylase 4C (Homo sapiens), Q9H3R0; GST-KDM4C 2-372, H3K9me3 peptide, LANCE TR-FRET; inhibition, % at 12.5 µM; 96,000 tested, 0.15% active; AID 720574, 2013;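 active = mean replicate inhibition above about 25%, with at least 55% of replicates also reaching it, limit read from the data, passing the limit was not always enough; inconclusive = only one of those two conditions met; inactive = neither condition met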
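Material: GST-tagged GASC-1 (JMJD2C) catalytic fragment, aa 2-372. Input: enzyme final amount 10 nM. Medium: HEPES buffer, pH 7.5, plus ascorbate. Reagent: H3K9me3 peptide substrate, Fe(II), 2-oxoglutarate. Doses: single dose. Times: reaction 30 min RT, detection step 1 h RT. Measured by: LANCE TR-FRET. Evaluation: Fall in 671/618 emission ratio as inhibition.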
IDH1 mut inh: inhibitors of IDH1 R132H reductase, primary screen, biochemical, plate reader, single point; Isocitrate dehydrogenase [NADP] cytoplasmic (Homo sapiens), O75874; diaphorase/resazurin fluorescence, 60 min; inhibition, % at 10 µM; 70,000 tested, 0.18% active; in the data active = inhibition above about 34%; inconclusive = no clear call, values can overlap the other calls; inactive = below about 11%;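 note: 0% = DMSO and 100% = no enzyme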
Target sequence (O75874 whole entry R132H): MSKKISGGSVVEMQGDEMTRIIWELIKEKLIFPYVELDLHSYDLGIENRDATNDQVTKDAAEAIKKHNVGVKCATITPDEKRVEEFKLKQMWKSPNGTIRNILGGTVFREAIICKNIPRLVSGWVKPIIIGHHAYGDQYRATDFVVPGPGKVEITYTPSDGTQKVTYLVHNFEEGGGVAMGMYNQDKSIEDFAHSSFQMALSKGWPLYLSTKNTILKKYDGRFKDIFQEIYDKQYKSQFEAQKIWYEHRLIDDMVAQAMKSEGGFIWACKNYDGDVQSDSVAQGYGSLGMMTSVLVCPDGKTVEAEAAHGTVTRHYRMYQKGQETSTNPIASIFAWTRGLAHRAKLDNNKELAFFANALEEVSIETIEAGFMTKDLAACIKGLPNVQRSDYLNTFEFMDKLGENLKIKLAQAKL
T cruzi growth-1: T. cruzi intracellular proliferation inhibitors, primary screen, cell-based, beta-gal Tulahuen parasites, NIH3T3 host, luminescence; T. cruzi beta-gal in NIH3T3, GalScreen luminescence, 90 h; inhibition, % at 8.34 µM; 77,000 tested, 5.9% active;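 active = mean inhibition above about 93%, with at least 55% of replicates each passing it, limit read from the data, passing the limit was not always enough; inconclusive = only one of those two conditions holds; inactive = neither condition holds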
T cruzi growth-2: T. cruzi intracellular proliferation inhibitors, confirmation, cell-based, NIH3T3 host, beta-gal parasite, luminescence, cherry-pick. AID 651739, 2012. T. cruzi beta-gal in NIH3T3, GalScreen luminescence, 90 h. inhibition, % at 8.35 µM. 5,600 tested, 72% active. shares compounds with T cruzi growth-1;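 active = mean replicate inhibition above about 95% and at least 55% of replicates individually reaching it, limit read from the data; inconclusive = only one of the two criteria is met; inactive = neither criterion is met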
T cruzi growth-3: inhibitors of intracellular T. cruzi replication, confirmation, NIH3T3 host cells, beta-gal parasites, cherry-pick, set 2; shares compounds with T cruzi growth-1; T. cruzi beta-gal in NIH3T3, GalScreen luminescence, 90 h; inhibition, % at 2.09 µM; 5,600 tested, 21% active; AID 651740, 2012;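 active = mean inhibition above about 95%, with at least 55% of replicates also reaching it, limit read from the data; inconclusive = meets just one of the two conditions; inactive = meets neither condition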;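 note: plate controls were neutral control median for no effect and positive control median for full effect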
NIH3T3 tox: cytotoxicity in mouse NIH/3T3 fibroblasts, confirmation, cytotoxicity control for T. cruzi proliferation inhibitor project, cell-based, cherry-pick, single point; shares compounds with T cruzi growth-1; NIH/3T3 viability, CellTiter-Glo ATP luminescence, 90 h; cytotoxicity (signal decrease), % at 8.35 µM; 5,600 tested, 14% active; AID 651742, 2012;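 active = mean signal decrease across replicates above about 35% based on untreated-well scatter, with enough replicates individually passing, limit read from the data; inconclusive = no rule stated though some were filed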;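 note: 0% = median of neutral control wells and 100% = median of positive control wells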
3T3 cytotox 2: NIH/3T3 fibroblast cytotoxicity, confirmation, cytotoxicity control, cell-based, cherry-pick, single point, set 2; inhibition, % at 24.9 µM; NIH/3T3 viability, CellTiter-Glo ATP luminescence, 90 h; AID 651744, 2012; 5,600 tested, 56% active; shares compounds with T cruzi growth-1;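 active = mean loss of cell viability signal at or above a set limit, and enough replicates individually reaching it; inconclusive = meets only the mean limit or only the replicate share; inactive = meets neither condition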;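 note: 0% = median of neutral control wells and 100% = median of positive control wells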
Numbers without * were called inactive. This excerpt belongs to a sample that is enriched for hits.

Screening COCC#Cc1ccc2c(c1)O[C@H](CN(C)S(=O)(=O)c1cccc(F)c1)[C@H](C)CN([C@H](C)CO)S2(=O)=O returned GASC1 inh 5, IDH1 mut inh -1, T cruzi growth-1 107*, T cruzi growth-2 93, T cruzi growth-3 74, NIH3T3 tox 30 and 3T3 cytotox 2 63*.
`Cc1ccc(-c2ccc3c(c2)O[C@@H](CN(C)C(=O)Nc2ccc(F)cc2)[C@H](C)CN([C@@H](C)CO)S3(=O)=O)cc1` gave GASC1 inh -4, T cruzi growth-1 119*, T cruzi growth-2 95*, T cruzi growth-3 42, NIH3T3 tox 43* and 3T3 cytotox 2 35*.
For O=C(C[C@@H]1C[C@@H]2c3cc(NC(=O)c4ccc5c(c4)OCO5)ccc3O[C@@H]2[C@H](CO)O1)NCc1ccc(Cl)cc1 the results were GASC1 inh -1, IDH1 mut inh 0 and T cruzi growth-1 9.
Screening COc1cccc(S(=O)(=O)Nc2ccc3c(c2)[C@H]2C[C@H](CC(=O)NCc4ccccc4F)O[C@H](CO)[C@H]2O3)c1 returned GASC1 inh 0, IDH1 mut inh 0, T cruzi growth-1 143*, T cruzi growth-2 98*, T cruzi growth-3 0, NIH3T3 tox -16 and 3T3 cytotox 2 2.
For Cc1ccc(-c2ccc3c(c2)O[C@@H](CN(C)Cc2ccncc2)[C@H](C)CN([C@H](C)CO)S3(=O)=O)cc1 the results were GASC1 inh -1, IDH1 mut inh 0, T cruzi growth-1 123*, T cruzi growth-2 88, T cruzi growth-3 100*, NIH3T3 tox 98* and 3T3 cytotox 2 106*.
For O=C(C1CCCC1)N1CCCCN2[C@H](CO)[C@@H](c3ccc(C#CC4CC4)cc3)[C@H]2C1 the results were T cruzi growth-1 109*, T cruzi growth-2 107*, T cruzi growth-3 58, NIH3T3 tox 13 and 3T3 cytotox 2 49*.
C[C@@H]1CCCCO[C@@H](CN(C)Cc2ccccc2)[C@H](C)CN([C@@H](C)CO)C(=O)c2cc(NC(=O)c3ccncc3)ccc2O1 was read as GASC1 inh 2 and T cruzi growth-1 70.
CCCN1C[C@@H](C)[C@H](OC)CN(C)C(=O)c2cc(NC(=O)Nc3cccc(OC)c3)ccc2OC[C@H]1C was read as IDH1 mut inh 0, T cruzi growth-1 102*, T cruzi growth-2 110*, T cruzi growth-3 75, NIH3T3 tox -2 and 3T3 cytotox 2 54*.
For O=C(c1ccccc1)N1CC[C@@H]2[C@@H](CO)Nc3ccc(-c4ccccc4F)cc3[C@@H]21 the results were GASC1 inh -4, T cruzi growth-1 108*, T cruzi growth-2 108*, T cruzi growth-3 79, NIH3T3 tox 8 and 3T3 cytotox 2 inconclusive.
For C[C@H]1CN([C@@H](C)CO)C(=O)c2cc(NC(=O)NC3CCCCC3)ccc2O[C@H]1CN(C)Cc1ccc(Cl)c(Cl)c1 the results were GASC1 inh -1, IDH1 mut inh 0 and T cruzi growth-1 94.
`O=C(Nc1ccc(C(F)(F)F)cc1)N[C@H]1CC[C@H](CCNC(=O)c2ccccc2F)O[C@H]1CO` gave GASC1 inh 0, IDH1 mut inh 0 and T cruzi growth-1 5.
Screening O=C(CC(C(=O)O)N1CCCCC1)Nc1cccc([N+](=O)[O-])c1 (centres undefined) returned IDH1 mut inh 0.
Screening CCCNC(=O)Nc1ccc2c(c1)C(=O)N(C)[C@H]1CC[C@@H](CC(=O)NCCCN(C)C)O[C@H]1CO2 returned GASC1 inh 1 and T cruzi growth-1 -24.
`CC1CCc2c(sc3ncnc(NCCc4nc5ccccc5[nH]4)c23)C1` (centres undefined) gave IDH1 mut inh 1.
For Cc1noc(C)c1S(=O)(=O)N(C)C[C@@H]1OCCCC[C@@H](C)Oc2ccc(NC(=O)Nc3ccc4c(c3)OCO4)cc2C(=O)N([C@H](C)CO)C[C@@H]1C the results were GASC1 inh -2 and T cruzi growth-1 58.
For C[C@H](CO)N1C[C@H](C)[C@H](CN(C)CC2CC2)Oc2ccc(NS(=O)(=O)c3ccc(Cl)cc3)cc2C1=O the results were GASC1 inh 8, IDH1 mut inh 3 and T cruzi growth-1 -2.
`O=C(NO)c1ccc(C(=O)N/N=C/c2ccc(F)c(Oc3ccccc3)c2)cc1` gave IDH1 mut inh 0.
For COc1cccc(S(=O)(=O)Nc2ccc3c(c2)OC[C@@H](C)N(Cc2cc(F)ccc2F)C[C@@H](C)[C@H](OC)CN(C)C3=O)c1 the results were GASC1 inh 0, IDH1 mut inh 0, T cruzi growth-1 102*, T cruzi growth-2 107*, T cruzi growth-3 47, NIH3T3 tox -16 and 3T3 cytotox 2 -23.
Screening Cc1ccc(NC(=O)Cn2nc(-c3ccc(C)c(S(=O)(=O)N(C)C)c3)c3ccccc3c2=O)cc1 returned IDH1 mut inh 0.
Screening COc1ccc(NC(=O)c2cc(S(=O)(=O)Nc3ccc(OC)cc3)c(Cl)cc2Cl)cc1 returned IDH1 mut inh 0.
O=C(CCCCC(=O)N/N=C/c1ccoc1)NO was read as IDH1 mut inh 0.
CCCOc1ccc(-c2nc(SCC(N)=O)n[nH]2)cc1 was read as IDH1 mut inh 0.
Screening C[C@H]1CCCCO[C@@H](CN(C)C(=O)NC2CCCCC2)[C@@H](C)CN([C@@H](C)CO)C(=O)c2cc(NC(=O)Nc3ccc(C(F)(F)F)cc3)ccc2O1 returned GASC1 inh 0 and T cruzi growth-1 93.
COc1ccc(S(=O)(=O)N2CCCCN3[C@@H](CO)[C@H](c4ccc(C5=CCCC5)cc4)[C@@H]3C2)cc1 was read as GASC1 inh 1, T cruzi growth-1 inconclusive, T cruzi growth-2 104*, T cruzi growth-3 88, NIH3T3 tox 27 and 3T3 cytotox 2 104*.
